# In the library only some 2.3% were active in any assay of this set; here they are far more common.
# STAT1 inh = reduces IFN-gamma driven STAT1 reporter signal | NIH 3T3 STAT1-luciferase reporter, luminescence | hit rate 0.35% among 200,000 | AID 920 | inhibition, % at 5.5 µM;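 active = inhibition above a set limit, the mean inhibition across all tested compounds plus 3 SD, cut at about 34% in these data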;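 note: 0% = IFN-gamma with DMSO and 100% = IFN-gamma with 300 µM nifuroxazide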
# C8 TRAIL sens = caspase-8 TRAIL sensitization. NB7+C8 cells + TRAIL, ATPlite viability luminescence. inhibition (viability loss, TRAIL sensitization), % at 10 µM. hit rate 1% among 360,000. AID 624354;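 active = compounds causing at least 50% loss of cell viability in the single-dose screen, relative to plate controls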
# HSP90 refold inh = blocks HSP90-mediated luciferase refolding in reticulocyte lysate; hit rate 0.91% among 290,000; Rabbit reticulocyte lysate, luciferase refolding luminescence, 3 h; AID 1789; inhibition, % at 5.6 µM;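 active = inhibition above the screen-wide mean plus 3 SD, computed separately per campaign, cut at about 16% in these data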;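 note: 0% = DMSO wells and 100% = 60 µM geldanamycin wells; inhibitors lower the luminescence because luciferase stays unfolded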
# PPC-1+TRAIL kill = PPC-1 cancer cell killing with TRAIL present | PPC-1 cells + TRAIL, ATPLite viability luminescence | hit rate 0.41% among 220,000 | cell killing (% activity), % at 4 µM or 5 µM | AID 1443;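 active = cell killing above 50% in the first pass at 4 µM, then a duplicate retest at 5 µM averaging 50% or more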;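 note: plate controls were cells with TRAIL plus DMSO for no effect and medium-only wells lacking cells for full effect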
# STAT3 blocker = reduces IL-6 driven STAT3 reporter signal. U3A cells, IL-6 STAT3-luciferase reporter, luminescence; host cell line lacks STAT1. AID 862. inhibition, % at 5.5 µM. hit rate 0.89% among 190,000;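 active = inhibition above the mean inhibition across all screened compounds plus 3 SD, cut at about 44% in these data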;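 note: 0% = DMSO only wells and 100% = 100 µM nifuroxazide control wells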
# STAT3 act = activators of IL-6 induced STAT3 signaling; AID 871; activation (% of control), % at 5.6 µM; U3A cells, IL-6 STAT3-luciferase reporter, luminescence; 100% = signal with IL-6 EC80 alone; hit rate 0.91% among 190,000;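 active = activation above the screen-wide mean of compound activation plus 3 SD, cut at about 130% in these data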;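 note: 0% = background luminescence of wells with medium and substrate only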
#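 System – human U3A cells carrying STAT3-luciferase construct · Probe or stimulus – Interleukin-6, 33 ng/mL · Schedule – compound 1 h, then IL-6 6 h at 37 °C · Signal – luminescence from STAT3-driven luciferase reporter · Evaluation – percent of IL-6-only median luminescence · Benchmarks – IL-6-only high control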
# * = called active by the depositor; / = no result shown.
SMILES,STAT1 inh,C8 TRAIL sens,HSP90 refold inh,PPC-1+TRAIL kill,STAT3 blocker,STAT3 act
Cc1cc(C)c(C#N)c(Sc2ccccc2N)n1,-42.8,4.4,-0.2,23.2,-77.2,167.8*
COc1cc(C2CC(c3cccs3)=NN2C(=O)CCl)ccc1OC(F)F (stereo not given),/,95.4*,3.3,/,/,/
N#Cc1nc(Nc2cccc(Cl)c2)c2ncn(C3CCCC3)c2n1,/,51.8*,/,/,/,/
Clc1ccc(-c2csc(=Nc3cccnc3)n2CCCn2ccnc2)cc1Cl,4.7,1.7,-0.5,16.6,-4.4,104.8
CCOC(=O)c1ccc(N/C=C\C(=O)c2cccc(OC)c2)cc1,-21.1,10.9,2.7,25.9,-1.8,103.8
O=C(NC(c1ccc(Cl)cc1)c1cc(Cl)c2cccnc2c1O)c1cccnc1 (stereo not given),10.7,46.8,5.6,24.1,7.8,92.4
O=C(CCS(=O)(=O)c1ccc(Br)cc1)NCc1cccs1,0.3,-5.8,16.7*,18.4,-1.4,106.9
COc1ccc(C(CCN(Cc2ccc(OC)c(OC)c2)C(C)=O)c2ccccc2)cc1 (stereo not given),-1.7,4.6,4.6,-9.1,-15.4,108.4
Oc1ccc(C=NNC(=S)Nc2ccc(F)cc2)c(O)c1,/,11.8,/,/,/,/
Cc1ccc(C(=O)COC(=O)CNC(=O)c2ccc(Br)o2)cc1[N+](=O)[O-],/,-1.1,0.6,0.6,/,/
Cc1cccc(N(CC(=O)NC(C)C)C(=O)CCC(=O)Nc2ccccn2)c1,/,0.1,0.7,/,/,/
CCN(CC)c1ccc(/C=C2\C(=N)N3N=C(CC(=O)N4CCOCC4)SC3=NC2=O)cc1,/,7.2,-0.6,/,/,/
CC1CCCCC1n1c(=S)[nH]c2ccccc2c1=O (stereo not given),3.7,15.6,0.7,6.0,-3.2,105.5
Cc1ccc(-n2c(SCC(=O)NCc3cccs3)nnc2-c2ccoc2C)cc1,-2.0,17.4,-1.2,4.1,-0.7,104.2
Clc1ccc(-n2cnc3c(Cl)ncnc32)cc1Cl,/,73.7*,/,/,/,/
CCOC(=O)c1sc(NC(=O)c2cc(-c3ccccc3C)nc3ccccc23)c(C#N)c1C,8.3,61.1*,-3.7,22.0,-2.1,104.8
COc1ccc(CCN2C(=O)CSC2c2ccc(OC)c(OC)c2)cc1OC (stereo not given),0.1,2.5,1.1,16.3,5.2,98.5
Cc1ccc(-c2ccc(/C=N/NC(N)=S)o2)cc1,/,9.7,1.7,-8.8,/,/
CCc1nnc(NC(=O)CSc2ccc(-c3nc4ccc(C)cc4[nH]3)cn2)s1,-16.1,53.7*,-1.0,23.7,-0.2,99.7
COc1ccc(N(CC2CO2)S(=O)(=O)c2ccccc2)cc1 (stereo not given),-13.4,-0.6,-0.9,8.3,6.8,97.1
Cc1ccc(O)c(-c2cc(-c3cccc(F)c3)n[nH]2)c1,-5.5,25.3,2.5,27.1,-37.2,132.3
Cc1ccc(CSCC(=O)N2CCN(c3ccccc3)CC2)cc1,2.7,2.3,-4.8,12.8,-1.6,104.1
NC(N)=Nc1nc(-c2ccccc2)c2ccccc2n1,9.6,3.6,4.5,14.6,16.4,87.0
Cc1cc(NS(=O)(=O)c2ccc(NC(=O)Cc3cccs3)cc2)no1,-4.0,-3.0,-5.0,21.5,0.0,100.8
CCN(CC)Cc1c(O)ccc2c(=O)c(-c3ccc4c(c3)OCCO4)coc12,0.8,12.2,-1.7,1.5,10.7,94.2
SMILES,STAT1 inh,C8 TRAIL sens,HSP90 refold inh,PPC-1+TRAIL kill,STAT3 blocker,STAT3 act
CC(NC(=O)Cn1cnc([N+](=O)[O-])n1)c1ccccc1 (stereo not given),1.8,-0.4,16.3*,-6.4,-1.5,106.1
Cc1ccc(NC(=O)CSc2ccc(-c3ccc4c(c3)OCO4)nn2)cc1F,3.4,55.0*,-5.2,29.4,-1.1,103.7
Cc1noc(C)c1COc1ccc(C(=O)OC(C)C(=O)Nc2ccc(N3CCOCC3)cc2)cc1 (stereo not given),-3.3,-8.1,2.5,13.8,4.2,98.7
COc1ccccc1C(=O)Nc1ccc2c(c1)OCCO2,-43.4,33.7,-2.1,36.8,-17.5,117.7
O=C(Cn1ncc(Cl)c(Cl)c1=O)NC1CCCCC1,/,96.2*,/,/,/,/
O=c1cc(-c2cccc(F)c2)[nH]c2ccccc12,-8.7,5.6,3.1,4.8,-42.7,133.3*
COc1ccc2c(c1)C1=NN(/C(C)=C\C(C)=O)C(c3ccccc3)C1CC2 (stereo not given),-2.3,13.1,0.0,8.1,-39.1,133.9*
COc1ccc(CCCC(=O)N/N=C/c2cccc(OC)c2O)cc1C,-6.0,52.3*,-6.2,20.2,-3.3,101.8
Cc1occc1C(=O)Nc1ccccc1C(=O)O,5.4,2.6,-4.6,-5.3,10.5,98.5
CC(=O)c1c(C)[nH]c(C(=O)Nc2ccccn2)c1C,/,51.2*,5.4,/,/,/
COc1ccc(CN(CCC(c2ccccc2)c2ccc(OC(C)C)cc2)C(=O)CCl)cc1OC (stereo not given),2.9,96.4*,4.8,3.9,5.0,98.8
Cc1cc(C)cc(NC(=O)/C(C#N)=C/c2cn(CC(=O)NCc3ccco3)c3ccccc23)c1,5.1,66.2*,1.2,50.1*,-6.9,101.9
Cc1cccc(CSc2ncccc2C(=O)O)c1,6.0,3.3,2.2,54.4*,3.3,104.9
CCOC(=O)c1c(N2CCN(c3ccccc3)CC2)cc(C)nc1C,/,2.4,-2.4,/,/,/
O=C(OCn1ncc(Cl)c(Cl)c1=O)c1ccccc1Cl,-4.7,86.9*,-1.5,22.8,31.8,81.0
COc1ccc(N2C(=O)CC(Sc3nc(C)cc(C)n3)C2=O)cc1OC (stereo not given),/,-14.1,-3.2,/,/,/
CN(CC1CCCO1)S(=O)(=O)c1ccc(C(=O)Nc2nc3cc4c(cc3s2)OCO4)cc1 (stereo not given),6.8,35.4,-0.8,/,82.1*,36.7
O=C(O)c1ccc(NC2=C/C(=N/S(=O)(=O)c3cccs3)c3ccccc3C2=O)cc1,/,55.0*,/,/,/,/
COc1ccc(C(=O)NCCn2cc(SCC(=O)N3CCOCC3)c3ccccc32)cc1,1.3,12.2,46.7*,28.8,4.3,98.6
Cc1cc2nc(-c3ccc(SCC(=O)Nc4nccs4)nc3)[nH]c2cc1C,-29.4,59.2*,2.5,25.4,-10.5,107.5
CCOc1cc(/C=C/c2cc(C(=O)O)c3ccccc3n2)ccc1OC,-8.0,58.0*,-6.8,28.4,-9.9,109.4
CC(=O)Nc1nc2ccc(NC(=O)c3ccco3)cc2s1,-27.9,-10.1,0.8,-6.7,-9.7,108.3
CCOC(=O)c1cnc(SC2CCc3ccccc3C2=O)nc1N (stereo not given),-11.2,-6.9,16.4*,-3.7,-25.9,126.4
CCC(C)c1ccc(O)c(NC(=S)NC(=O)c2cccs2)c1 (stereo not given),/,58.3*,/,/,/,/
O=C(NC(=S)Nc1ccc(Cl)cn1)c1cccs1,-105.1,71.8*,-1.0,27.9,-48.0,150.8*
COc1cc(SC)ccc1C(=O)Nc1ccccc1,-38.2,14.0,-2.0,28.1,-21.1,122.1
CC1=CC(=C2C(=O)c3ccccc3C2=O)C=C(C)N1C,-38.9,13.7,-1.4,11.0,24.4,82.2
COc1ccc(-n2c(C)cc(C(=O)Cn3c(NCCO)nc4ccccc43)c2C)cc1,-2.4,-5.7,2.7,22.5,5.5,99.9
OC(COc1ccc(Cl)cc1Cl)Cn1ccnc1 (stereo not given),/,4.7,13.4,/,/,/

# Assay outcomes: PubChem, several laboratories
